{"source": "paper PMC10450354", "about": "(Bioactive Materials, 2023)", "key": {"BMDMs": {"system": "BMDMs", "experiment": "Flow cytometry of M2 markers in BMDMs incubated with IL-4 and UPNs", "type": "cell-based, mouse", "details": "for effect of inhibitor on UPN-induced CD206 expression: flow cytometry, IL-4 and UPN induced macrophages", "in_short": "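Bone marrow cells from C57BL/6J mice were red-cell-lysed and grown as BMDMs at 37 °C and 5% CO2 in M-CSF medium (40 ng/ml). Medium was replenished on days 2 and 3 and renewed on day 5. Groups were untreated, IL-4, test nanofibers, and IL-4 plus test nanofibers. STAT6-IN-1 (p-STAT6 inhibitor) was applied with IL-4 plus nanofibers. CD163 and CD206 were quantified by flow cytometry; mean ± SD, n = 3.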"}, "bone defects in mice": {"system": "bone defects in mice", "experiment": "Gene transcript sequencing of bone defects in mice treated with UPs", "type": "in vivo, mouse", "details": "mice treated with UPs for 14 days (tail vein injection); Fig. 3A"}, "macrophages [1]": {"system": "macrophages", "experiment": "Microscopic observation of macrophage state with UP and UPN", "type": "cell-based, mouse", "details": "800 μg/ml, 0, 48 and 72 h; Figure S7 A-C", "in_short": "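Peptide and nanofiber preparations pre-incubated 6 h. Cells then cultured with them for 0, 48 and 72 h. Cell activity state checked by light microscopy alongside a CCK-8 proliferation read (100 μl per 2 ml medium, 2 h, absorbance 450 nm).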"}, "macrophages [2]": {"system": "macrophages", "experiment": "TEM of macrophage mitochondria", "type": "cell-based, mouse", "details": "Ctrl group nearly 20%, Fig. 2J", "in_short": "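Macrophages derived from mouse bone marrow in M-CSF medium (40 ng/ml), refreshed on days 2, 3 and 5, then induced with peptide or nanofibers. Imaged by transmission electron microscopy. Expanded mitochondria scored as a fraction of total mitochondria. Mean ± SD, n = 3.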"}, "BMSCs": {"system": "BMSCs", "experiment": "Transwell migration of BMSCs in coculture", "type": "cell-based, mouse", "in_short": "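BMSCs were obtained from 4-week-old SPF C57BL/6J mouse bone marrow, red-cell-lysed at 4 °C for 10 min, and cultured at 37 °C and 5% CO2. They were then cocultured with macrophages given no treatment, IL-4, or IL-4 plus test nanofibers. BMSC migration was assessed at 0, 24 and 48 h and expressed as percentage of migrating cells; mean ± SD, n = 3.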"}, "p-STAT6": {"system": "p-STAT6", "experiment": "p-STAT6 immunofluorescence in M2-type macrophages", "type": "cell-based, mouse", "details": "24 h; semiquantitative; Ctrl group 1.7%; Fig. 4E"}}, "data": [{"compound": "C/C(=C\\C(=O)N[C@H](C(=O)N1CCC[C@H]1C(=O)N(c1ccccc1)c1ccc(I)cc1)C(C)(C)C)c1ccc(OP(=O)(O)O)cc1", "note": "[STAT6-IN-1]", "values": [{"measurement": "effect of inhibitor on UPN-induced CD206 expression", "setting": "BMDMs", "value": "inhibited UPN-induced expression of the M2-type macrophage marker CD206"}]}, {"compound": "Ser-Glu-Ser-Ser-Glu [UP]", "values": [{"measurement": "expression of Arg1 and CD163 in bone defects", "setting": "bone defects in mice", "value": "marked increase in the expression of Arg1 and CD163"}, {"measurement": "active status of macrophages under the microscope", "setting": "macrophages [1]", "value": "not significantly toxic"}, {"measurement": "percentage of swollen mitochondria", "setting": "macrophages [2]", "value": 38, "unit": "%"}]}, {"compound": "IL-4: interleukin-4, used to induce M2-type macrophages", "values": [{"measurement": "percentage of migrating cells at 24 h", "setting": "BMSCs; 24 h, control group nearly 2%, Fig. 5I", "value": 7.2, "unit": "%"}, {"measurement": "number of migrating cells at 48 h", "setting": "BMSCs; 48 h, control group 4.8%, Fig. 5J", "value": 13.7, "unit": "%"}, {"measurement": "expression of CD163", "setting": "BMDMs; BMDMs, flow cytometry quantification, n = 3, Ctrl nearly 17.2%, Fig. 3L", "value": 50.3, "unit": "%"}, {"measurement": "expression of CD206", "setting": "BMDMs; BMDMs, flow cytometry quantification, n = 3, Ctrl nearly 18.1%, Fig. 3M", "value": 40.9, "unit": "%"}, {"measurement": "p-STAT6 fluorescence intensity", "setting": "p-STAT6", "value": 7.8, "unit": "%"}]}, {"compound": "O=C(Nc1ccccc1)c1cc([N+](=O)[O-])ccc1Cl", "note": "[GW9662]", "values": [{"measurement": "effect of inhibitor on UPN-induced CD206 expression", "setting": "BMDMs", "value": "inhibited UPN-induced expression of the M2 type macrophage marker CD206"}]}]}
